Assays:
Type in all cases: cell-based
Settings in all cases: COS-7
[1] = target: T1, Ectonucleotide pyrophosphatase/phosphodiesterase family member 1 (Homo sapiens) (UniProt P22413); experiment: Inhibition of human NPP1 expressed in COS7 cells assessed as production of p-nitrophenol using Ap5A as the substrate at 100 uM after 30 mins […]
T1 sequence (whole entry): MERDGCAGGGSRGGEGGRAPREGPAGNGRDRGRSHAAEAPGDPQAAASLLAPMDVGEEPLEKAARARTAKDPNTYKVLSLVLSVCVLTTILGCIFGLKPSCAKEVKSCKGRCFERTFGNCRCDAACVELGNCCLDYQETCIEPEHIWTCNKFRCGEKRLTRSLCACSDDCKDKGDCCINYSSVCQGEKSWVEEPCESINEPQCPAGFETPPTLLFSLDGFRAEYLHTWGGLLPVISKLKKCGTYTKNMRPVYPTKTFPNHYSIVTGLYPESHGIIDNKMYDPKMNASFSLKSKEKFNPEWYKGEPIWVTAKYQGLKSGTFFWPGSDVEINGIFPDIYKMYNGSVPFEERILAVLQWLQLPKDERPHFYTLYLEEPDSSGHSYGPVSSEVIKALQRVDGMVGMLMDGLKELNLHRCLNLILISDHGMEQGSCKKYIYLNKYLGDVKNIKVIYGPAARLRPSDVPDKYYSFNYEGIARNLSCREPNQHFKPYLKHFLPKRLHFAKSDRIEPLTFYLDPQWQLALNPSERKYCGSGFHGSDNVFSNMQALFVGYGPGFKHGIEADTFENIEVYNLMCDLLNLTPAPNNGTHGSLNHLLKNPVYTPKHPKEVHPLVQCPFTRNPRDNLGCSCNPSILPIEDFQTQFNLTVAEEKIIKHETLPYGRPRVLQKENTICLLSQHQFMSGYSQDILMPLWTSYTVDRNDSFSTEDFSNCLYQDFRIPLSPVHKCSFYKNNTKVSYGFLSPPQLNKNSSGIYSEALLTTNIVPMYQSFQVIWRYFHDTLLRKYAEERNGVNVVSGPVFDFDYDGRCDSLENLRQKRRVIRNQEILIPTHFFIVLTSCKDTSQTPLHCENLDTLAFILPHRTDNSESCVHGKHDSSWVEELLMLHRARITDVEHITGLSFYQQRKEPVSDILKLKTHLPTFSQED

[2] = target: T2, Ectonucleoside triphosphate diphosphohydrolase 3 (Homo sapiens) (UniProt O75355); experiment: Inhibition of human NTPDase3 expressed in COS7 cells assessed as amount of inorganic phosphate released using ATP as the substrate at 100 uM after 15 mins by malachite green reagent method
T2 sequence (whole entry): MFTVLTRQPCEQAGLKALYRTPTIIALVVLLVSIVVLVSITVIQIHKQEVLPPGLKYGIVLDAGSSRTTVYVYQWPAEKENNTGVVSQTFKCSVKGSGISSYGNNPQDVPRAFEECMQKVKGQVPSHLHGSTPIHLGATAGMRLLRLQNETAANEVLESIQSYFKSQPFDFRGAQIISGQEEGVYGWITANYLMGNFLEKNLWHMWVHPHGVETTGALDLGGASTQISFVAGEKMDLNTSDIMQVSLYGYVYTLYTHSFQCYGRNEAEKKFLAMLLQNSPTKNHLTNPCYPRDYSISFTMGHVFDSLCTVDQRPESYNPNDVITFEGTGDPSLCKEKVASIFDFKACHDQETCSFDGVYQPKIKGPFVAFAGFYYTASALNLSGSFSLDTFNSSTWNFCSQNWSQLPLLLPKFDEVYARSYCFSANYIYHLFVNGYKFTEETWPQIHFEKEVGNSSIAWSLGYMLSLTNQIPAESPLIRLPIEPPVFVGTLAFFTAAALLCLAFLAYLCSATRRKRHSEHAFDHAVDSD
Outline: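 Protein extracts of transfected COS-7 cells (ecto-5'-nucleotidase: 100 μM AMP substrate; NTPDases: 100 μM ATP) were preincubated 3 min at 37 °C in Tris-Ringer pH 7.3 with inhibitor at 100 μM final. After 15 min, malachite green stop; Pi read at 630 nm. Activity given as % of substrate-only control. Mean ± SD of three experiments in triplicate.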

Autotaxin (Homo sapiens) = Autotaxin (Homo sapiens) (UniProt Q13822); experiment: Inhibition of human secreted NPP2 expressed in COS7 cells assessed as production of p-nitrophenol using pnp-TMP as the substrate at 100 uM after 15 mins by malachite green reagent method
Outline: (§1)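 Human NPP1, NPP2 (membrane lysate or conditioned medium for the secreted form) or NPP3 from transfected COS-7 cells, preincubated 3 min at 37 °C in 50 mM Tris pH 8.5 buffer with CaCl2, NaCl and KCl. Substrate and inhibitor both at 100 μM final. pnp-TMP: p-nitrophenol read at 405 nm at 15 min. ATP or Ap5A: stopped at 30 min with perchloric acid, then HPLC. Results as % residual activity versus control; three to six experiments in triplicate.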

[3] = target: T3, Ectonucleotide pyrophosphatase/phosphodiesterase family member 3 (Homo sapiens) (UniProt O14638); experiment: Inhibition of human NPP3 expressed in COS7 cells assessed as production of p-nitrophenol using pnp-TMP as the substrate at 100 uM after 15 mins by malachite green reagent method; outline: as §1
T3 sequence (whole entry): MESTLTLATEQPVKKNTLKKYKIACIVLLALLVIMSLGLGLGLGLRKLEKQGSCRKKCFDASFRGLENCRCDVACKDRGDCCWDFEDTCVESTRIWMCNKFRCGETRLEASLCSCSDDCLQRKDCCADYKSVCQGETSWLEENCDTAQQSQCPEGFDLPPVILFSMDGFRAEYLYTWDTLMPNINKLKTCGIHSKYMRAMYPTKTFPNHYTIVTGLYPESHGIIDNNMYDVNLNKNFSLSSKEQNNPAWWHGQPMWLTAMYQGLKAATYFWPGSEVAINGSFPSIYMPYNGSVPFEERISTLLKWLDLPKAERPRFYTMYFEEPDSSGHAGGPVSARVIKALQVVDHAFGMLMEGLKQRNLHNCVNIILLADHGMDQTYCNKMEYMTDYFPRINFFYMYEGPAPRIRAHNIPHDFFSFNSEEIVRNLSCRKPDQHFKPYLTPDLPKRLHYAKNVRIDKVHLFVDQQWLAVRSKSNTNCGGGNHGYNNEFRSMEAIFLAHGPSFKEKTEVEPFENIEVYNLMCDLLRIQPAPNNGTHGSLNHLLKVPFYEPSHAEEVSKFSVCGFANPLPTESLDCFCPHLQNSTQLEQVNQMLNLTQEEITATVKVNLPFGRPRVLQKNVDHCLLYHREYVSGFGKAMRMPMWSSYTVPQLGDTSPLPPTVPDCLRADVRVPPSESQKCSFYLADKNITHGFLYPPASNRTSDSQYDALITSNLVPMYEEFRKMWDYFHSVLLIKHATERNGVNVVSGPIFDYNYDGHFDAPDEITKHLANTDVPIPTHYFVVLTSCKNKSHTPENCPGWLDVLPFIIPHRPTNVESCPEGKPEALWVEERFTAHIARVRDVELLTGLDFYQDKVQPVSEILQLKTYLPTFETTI

Row | inhibition [1] | inhibition [2] | inhibition (Autotaxin (Homo sapiens)) | inhibition [3] | Compound
1 | 60% | 10% | 60% | 30% | Nc1ncnc2c1ncn2[C@H]1C[C@H](O)[C@@H](COP(=O)(O)CP(=O)(O)OP(=O)(O)CP(=O)(O)OC[C@H]2O[C@@H](n3cnc4c(N)ncnc43)C[C@@H]2O)O1
2 | 60% | 10% | 60% | 30% | BP(=O)(OP(=O)(O)CP(=O)(O)OC[C@H]1O[C@@H](n2cnc3c(N)ncnc32)[C@H](O)[C@@H]1O)OP(=O)(O)CP(=O)(O)OC[C@H]1O[C@@H](n2cnc3c(N)ncnc32)[C@H](O)[C@@H]1O
3 | 60% | 10% | 60% | 30% | BP(=O)(OP(=O)(O)CP(=O)(O)OC[C@H]1O[C@@H](n2cnc3c(N)ncnc32)C[C@@H]1O)OP(=O)(O)CP(=O)(O)OC[C@H]1O[C@@H](n2cnc3c(N)ncnc32)C[C@@H]1O
4 | 20% | 10% | 60% | 30% | Nc1ncnc2c1ncn2[C@@H]1O[C@H](COP(=O)(O)CP(=O)(O)OP(=O)(O)CP(=O)(O)OC[C@H]2O[C@@H](n3cnc4c(N)ncnc43)[C@H](O)[C@@H]2O)[C@@H](O)[C@H]1O

Source: ChEMBL document CHEMBL1799960, “Diadenosine 5',5''-(boranated)polyphosphonate analogues as selective nucleotide pyrophosphatase/phosphodiesterase inhibitors” (J Med Chem, 2010)
